Results from ChEMBL document CHEMBL5244264, “Design, synthesis, and structure activity relationship (SAR) studies of novel imidazo[1,2-a] pyridine derivatives as Nek2 inhibitors” (Bioorg Med Chem, 2020).

Experiments:
Type in all cases: functional, cell-based
MGC-803 = experiment: Antitumor activity against human MGC-803 cells assessed as inhibition of cell proliferation incubated for 72 hrs by MTT assay; conditions: MGC-803, 72 h
HCT-116 = experiment: Antitumor activity against human HCT-116 cells assessed as inhibition of cell proliferation incubated for 72 hrs by MTT assay; conditions: HCT-116, 72 h
Method in brief: (§1)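 Cells were exposed to a range of compound concentrations for 72 h at 37 °C. Proliferation was read by MTT assay, and IC50 values are reported.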

Bel-7402 = experiment: Antitumor activity against human Bel-7402 cells assessed as inhibition of cell proliferation incubated for 72 hrs by MTT assay; conditions: Bel-7402, 72 h; method in brief: as §1
Hep 3B2 = experiment: Antitumor activity against human Hep3B cells assessed as inhibition of cell proliferation incubated for 72 hrs by MTT assay; method in brief: as §1

Structure (SMILES) | IC50 (MGC-803) [µM] | further results
COC(=O)c1sc(-c2cnc3cc(-c4cnn(C)c4)ccn23)cc1OC(C)c1cccc(F)c1 (stereo not given) | > 30 | –
CC(Oc1cc(-c2cnc3cc(-c4cnn(C5CCN(C(=O)OC(C)(C)C)CC5)c4)ccn23)sc1C(N)=O)c1ccccc1C(F)(F)F (stereo not given) | 1.81 | –
COC(=O)c1sc(-c2cnc3cc(-c4cnn(C)c4)ccn23)cc1OC(C)c1ccccc1 (stereo not given) | 9.18 | –
COC(=O)c1sc(-c2cnc3cc(-c4cnn(CCN5CCCC5)c4)ccn23)cc1OC(C)c1ccccc1C(F)(F)F (stereo not given) | 2.05 | –
CC(Oc1cc(-c2cnc3cc(-c4cnn(CCN5CCCC5)c4)ccn23)sc1C(N)=O)c1ccccc1C(F)(F)F (stereo not given) | 8.4 | –
CC(Oc1cc(-c2cnc3cc(-c4cnn(CC5CN(C(=O)OC(C)(C)C)C5)c4)ccn23)sc1C(N)=O)c1ccccc1C(F)(F)F (stereo not given) | 0.038 | IC50 (HCT-116): 0.48 µM; IC50 (Bel-7402): 10.4 µM; IC50 (Hep 3B2): 1.25 µM
CC(Oc1cc(-c2cnc3cc(-c4cnn(C)c4)ccn23)sc1C(N)=O)c1ccccc1 (stereo not given) | 2.98 | –
CC(Oc1cc(-c2cnc3cc(-c4cnn(C)c4)ccn23)sc1C(N)=O)c1ccccc1F (stereo not given) | 3.52 | –
CC(Oc1cc(-c2cnc3cc(-c4cnn(CCN5CCCCC5)c4)ccn23)sc1C(N)=O)c1ccccc1C(F)(F)F (stereo not given) | 8.68 | –
CC(Oc1cc(-c2cnc3cc(-c4cnn(CCN(C)C)c4)ccn23)sc1C(N)=O)c1ccccc1F (stereo not given) | 2.91 | –
COC(=O)c1sc(-c2cnc3cc(-c4cnn(CCN(C)C)c4)ccn23)cc1OC(C)c1ccccc1F (stereo not given) | 2.47 | –
CC(Oc1cc(-c2cnc3cc(-c4cnn(C5CCN(C(=O)OC(C)(C)C)C5)c4)ccn23)sc1C(N)=O)c1ccccc1C(F)(F)F (stereo not given) | 0.55 | –
COC(=O)c1sc(-c2cnc3cc(-c4cnn(C5CCN(C(=O)OC(C)(C)C)CC5)c4)ccn23)cc1OC(C)c1ccccc1C(F)(F)F (stereo not given) | 20.4 | –
CC(Oc1cc(-c2cnc3cc(-c4cnn(C)c4)ccn23)sc1C(N)=O)c1cccc(C(F)(F)F)c1 (stereo not given) | 3.48 | –
COC(=O)c1sc(-c2cnc3cc(-c4cnn(C)c4)ccn23)cc1OC(C)c1cccc(C(F)(F)F)c1 (stereo not given) | 17.3 | –
COC(=O)c1sc(-c2cnc3cc(-c4cnn(C5CCN(C(=O)OC(C)(C)C)C5)c4)ccn23)cc1OC(C)c1ccccc1C(F)(F)F (stereo not given) | 20.3 | –
COC(=O)c1sc(-c2cnc3cc(-c4cnn(CCN(C)C)c4)ccn23)cc1OC(C)c1ccccc1C(F)(F)F (stereo not given) | 0.32 | –

Structure (SMILES) | IC50 (MGC-803) [µM] | further results
COC(=O)c1sc(-c2cnc3cc(-c4cnn(C)c4)ccn23)cc1OC(C)c1ccccc1C(F)(F)F (stereo not given) | 3.92 | –
COC(=O)c1sc(-c2cnc3cc(-c4cnn(CCCN5CCN(C)CC5)c4)ccn23)cc1OC(C)c1ccccc1C(F)(F)F (stereo not given) | 3.76 | –
COC(=O)c1sc(-c2cnc3cc(-c4cnn(CC5CN(C(=O)OC(C)(C)C)C5)c4)ccn23)cc1OC(C)c1ccccc1C(F)(F)F (stereo not given) | 19.3 | –
COC(=O)c1sc(-c2cnc3cc(-c4cnn(CCN(C)C)c4)ccn23)cc1OC(C)c1ccccc1 (stereo not given) | 1.29 | –
CC(Oc1cc(-c2cnc3cc(-c4cnn(CCN(C)C)c4)ccn23)sc1C(N)=O)c1cccc(C(F)(F)F)c1 (stereo not given) | 6.81 | –
CN(C)CCn1cc(-c2ccn3c(-c4ccc(C(N)=O)c(OCc5cccc(F)c5)c4)cnc3c2)cn1 | 0.65 | IC50 (HCT-116): 0.7 µM; IC50 (Bel-7402): 6.37 µM; IC50 (Hep 3B2): 1.07 µM
CC(Oc1cc(-c2cnc3cc(-c4cnn(CCN(C)C)c4)ccn23)sc1C(N)=O)c1ccccc1 (stereo not given) | 1.95 | –
COC(=O)c1sc(-c2cnc3cc(-c4cnn(CCN(C)C)c4)ccn23)cc1OC(C)c1cccc(F)c1 (stereo not given) | 1.57 | –
CC(Oc1cc(-c2cnc3cc(-c4cnn(CCN5CCOCC5)c4)ccn23)sc1C(N)=O)c1ccccc1C(F)(F)F (stereo not given) | 0.044 | IC50 (HCT-116): 0.36 µM; IC50 (Bel-7402): 4.33 µM; IC50 (Hep 3B2): 1.25 µM
CC(Oc1cc(-c2cnc3cc(-c4cnn(CCCN5CCN(C)CC5)c4)ccn23)sc1C(N)=O)c1ccccc1C(F)(F)F (stereo not given) | 0.054 | IC50 (HCT-116): 0.46 µM; IC50 (Bel-7402): 5.99 µM; IC50 (Hep 3B2): 1.18 µM
CC(Oc1cc(-c2cnc3cc(-c4cnn(C)c4)ccn23)sc1C(N)=O)c1cccc(F)c1 (stereo not given) | 16.4 | –
COC(=O)c1sc(-c2cnc3cc(-c4cnn(C)c4)ccn23)cc1OC(C)c1ccccc1F (stereo not given) | 11.1 | –
COC(=O)c1sc(-c2cnc3cc(-c4cnn(CCN5CCCCC5)c4)ccn23)cc1OC(C)c1ccccc1C(F)(F)F (stereo not given) | 7.36 | –
CC(Oc1cc(-c2cnc3cc(-c4cnn(CCN(C)C)c4)ccn23)sc1C(N)=O)c1cccc(F)c1 (stereo not given) | 6.02 | –
COC(=O)c1sc(-c2cnc3cc(-c4cnn(CCN5CCOCC5)c4)ccn23)cc1OC(C)c1ccccc1C(F)(F)F (stereo not given) | 5.9 | –
COC(=O)c1sc(-c2cnc3cc(-c4cnn(CCN(C)C)c4)ccn23)cc1OC(C)c1cccc(C(F)(F)F)c1 (stereo not given) | 4.71 | –
